Type in all cases: functional
One assay relates to Proteus vulgaris. Briefly: Antibacterial activity against Proteus vulgaris. An outline of the steps:
(§1)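 Twofold serial broth dilution in tubes, triplicate. Ten tubes of seeded broth (2 mL each); compound added as a 1 mg/mL DMF solution to the first tube, then serially transferred. Bacteria inoculated at 2×10^5 cfu/mL and incubated at 37 °C for 18–24 h. MIC (µg/mL) read visually. DMF solvent, positive growth and standard drug controls run alongside.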

Another assay has as its system Staphylococcus aureus. The experiment in a line: Antibacterial activity against Staphylococcus aureus. Summed up:
as §1

A further assay relates to Candida albicans. The experiment in a line: Antifungal activity against Candida albicans. An outline of the steps:
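For Candida albicans: broth double-dilution in tubes, run in triplicate. Compound added as a 1 mg/mL DMF solution to the first of ten seeded-broth tubes (2 mL), then serially diluted by transfer. Fungal inoculum 5×10^5 cfu/mL; incubation at 30 °C for 48 h. MIC (µg/mL) by visual reading. Controls were DMF solvent, positive growth and standard drug.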

The test system of a further assay is Escherichia coli. The experiment in a line: Antibacterial activity against Escherichia coli. Summed up: as §1
Another assay concerns Pseudomonas aeruginosa. Briefly: Antibacterial activity against Pseudomonas aeruginosa. Summed up:
as §1

Converted amounts (≈) assume the structure as drawn.

Regarding `Cc1ncc(CO)c2cc(C(=O)Nc3ccccc3)/c(=N/c3ccccc3)oc12`, the minimal inhibitory concentration (MIC) (in general, the lowest concentration that inhibits growth of the organism) with Proteus vulgaris amounted to 50 µg/mL (≈ 130 µM); against Staphylococcus aureus, 50 µg/mL (≈ 130 µM); against Candida albicans it was 50 µg/mL (≈ 130 µM); in the assay with Escherichia coli it was 25 µg/mL (≈ 64.9 µM); in the assay on Pseudomonas aeruginosa, 50 µg/mL (≈ 130 µM).
Turning to `COc1ccc(NC(=O)c2cc3c(CO)cnc(C)c3o/c2=N\c2ccc(Cl)c(Cl)c2)cc1`, the minimum inhibitory concentration (MIC) against Proteus vulgaris came to 25 µg/mL (≈ 51.6 µM); in the assay with Staphylococcus aureus it was 12.5 µg/mL (≈ 25.8 µM); against Candida albicans it was 12.5 µg/mL (≈ 25.8 µM); against Escherichia coli, 25 µg/mL (≈ 51.6 µM); with Pseudomonas aeruginosa, 25 µg/mL (≈ 51.6 µM).
Consider `COc1cc(NC(=O)c2cc3c(CO)cnc(C)c3o/c2=N\c2ccc(C(N)=O)cc2)cc(OC)c1`, for which the MIC against Proteus vulgaris worked out at 50 µg/mL (≈ 102 µM); against Staphylococcus aureus it was 50 µg/mL (≈ 102 µM); against Candida albicans, 25 µg/mL (≈ 51.2 µM); against Escherichia coli it was 50 µg/mL (≈ 102 µM); in the assay with Pseudomonas aeruginosa, 50 µg/mL (≈ 102 µM).
As for `Cc1ncc(CO)c2cc(C(=O)Nc3ccccc3)/c(=N/c3ccc(Oc4ccccc4)cc3)oc12`, the minimum inhibitory concentration (MIC) in the assay with Proteus vulgaris was determined as 50 µg/mL (≈ 105 µM); in the assay on Staphylococcus aureus it was 50 µg/mL (≈ 105 µM); in the assay with Candida albicans, 50 µg/mL (≈ 105 µM); with Escherichia coli, 25 µg/mL (≈ 52.4 µM); with Pseudomonas aeruginosa, 50 µg/mL (≈ 105 µM).
With `Cc1ncc(CO)c2cc(C(=O)Nc3ccccc3F)/c(=N/c3ccc(C(F)(F)F)cc3)oc12`, the MIC against Proteus vulgaris was found to be 100 µg/mL (≈ 212 µM); against Staphylococcus aureus, 50 µg/mL (≈ 106 µM); with Candida albicans, 25 µg/mL (≈ 53 µM); against Escherichia coli, 50 µg/mL (≈ 106 µM); in the assay on Pseudomonas aeruginosa, 50 µg/mL (≈ 106 µM).
Turning to `CCc1ccc(NC(=O)c2cc3c(CO)cnc(C)c3o/c2=N\c2ccc3c(c2)OCO3)cc1`, the MIC was 50 µg/mL (≈ 109 µM) in the assay with Proteus vulgaris; 100 µg/mL (≈ 219 µM) in the assay with Staphylococcus aureus; 12.5 µg/mL (≈ 27.3 µM) against Candida albicans; 50 µg/mL (≈ 109 µM) against Escherichia coli; 50 µg/mL (≈ 109 µM) in the assay with Pseudomonas aeruginosa.
For `Cc1ncc(CO)c2cc(C(=O)Nc3ccccc3)/c(=N/c3ccc4c(c3)OCO4)oc12`, the MIC is 50 µg/mL (≈ 116 µM) against Proteus vulgaris; 50 µg/mL (≈ 116 µM) in the assay with Staphylococcus aureus; 50 µg/mL (≈ 116 µM) in the assay on Candida albicans; 25 µg/mL (≈ 58.2 µM) against Escherichia coli; 50 µg/mL (≈ 116 µM) in the assay on Pseudomonas aeruginosa.
`Cc1cc(C)cc(/N=c2\oc3c(C)ncc(CO)c3cc2C(=O)Nc2ccccc2C)c1`: the MIC is 100 µg/mL (≈ 234 µM) against Proteus vulgaris; 100 µg/mL (≈ 234 µM) in the assay on Staphylococcus aureus; 100 µg/mL (≈ 234 µM) with Candida albicans; 100 µg/mL (≈ 234 µM) against Escherichia coli; 50 µg/mL (≈ 117 µM) in the assay on Pseudomonas aeruginosa.
Take `CCc1cccc(/N=c2\oc3c(C)ncc(CO)c3cc2C(=O)Nc2ccccc2)c1`: the MIC against Proteus vulgaris, in the assay on Staphylococcus aureus, with Candida albicans, in the assay on Escherichia coli and with Pseudomonas aeruginosa was 100 µg/mL (≈ 242 µM) each time.
As to `Cc1cccc(/N=c2\oc3c(C)ncc(CO)c3cc2C(=O)Nc2ccccc2C)c1`, the MIC against Proteus vulgaris worked out at 25 µg/mL (≈ 60.5 µM); in the assay with Staphylococcus aureus it was 100 µg/mL (≈ 242 µM); against Candida albicans, 12.5 µg/mL (≈ 30.2 µM); against Escherichia coli it was 50 µg/mL (≈ 121 µM); against Pseudomonas aeruginosa it was 50 µg/mL (≈ 121 µM).
With `CCc1ccc(/N=c2\oc3c(C)ncc(CO)c3cc2C(=O)Nc2ccccc2)cc1`, the minimum inhibitory concentration (MIC) in the assay on Proteus vulgaris, in the assay with Staphylococcus aureus, with Candida albicans, with Escherichia coli and in the assay with Pseudomonas aeruginosa was 50 µg/mL (≈ 121 µM) throughout.
For the compound `COc1cc(/N=c2\oc3c(C)ncc(CO)c3cc2C(=O)Nc2cccc(C)c2)cc(OC)c1`, the minimal inhibitory concentration (MIC) came out at 100 µg/mL (≈ 218 µM) with Proteus vulgaris; 25 µg/mL (≈ 54.4 µM) in the assay on Staphylococcus aureus; 12.5 µg/mL (≈ 27.2 µM) with Candida albicans; 100 µg/mL (≈ 218 µM) against Escherichia coli; 50 µg/mL (≈ 109 µM) with Pseudomonas aeruginosa.
In the case of `COc1ccc(/N=c2\oc3c(C)ncc(CO)c3cc2C(=O)Nc2cccc(C)c2)c(OC)c1`, the MIC turned out to be 50 µg/mL (≈ 109 µM) with Proteus vulgaris; 50 µg/mL (≈ 109 µM) with Staphylococcus aureus; 50 µg/mL (≈ 109 µM) with Candida albicans; 50 µg/mL (≈ 109 µM) against Escherichia coli; 25 µg/mL (≈ 54.4 µM) with Pseudomonas aeruginosa.
As to `Cc1cccc(/N=c2\oc3c(C)ncc(CO)c3cc2C(=O)Nc2ccccc2)c1`, the MIC in the assay with Proteus vulgaris, against Staphylococcus aureus, in the assay with Candida albicans, in the assay on Escherichia coli and with Pseudomonas aeruginosa was 100 µg/mL (≈ 250 µM) in each case.
`Cc1ccc(NC(=O)c2cc3c(CO)cnc(C)c3o/c2=N\c2ccc(Cl)c(Cl)c2)cc1`: the minimal inhibitory concentration (MIC) is 50 µg/mL (≈ 107 µM) in the assay with Proteus vulgaris; 100 µg/mL (≈ 214 µM) with Staphylococcus aureus; 25 µg/mL (≈ 53.4 µM) against Candida albicans; 100 µg/mL (≈ 214 µM) in the assay on Escherichia coli; 50 µg/mL (≈ 107 µM) in the assay on Pseudomonas aeruginosa.
For `COc1cc(/N=c2\oc3c(C)ncc(CO)c3cc2C(=O)Nc2ccccc2)cc(OC)c1`, the minimal inhibitory concentration (MIC) was 50 µg/mL (≈ 112 µM) in the assay with Proteus vulgaris; 50 µg/mL (≈ 112 µM) in the assay with Staphylococcus aureus; 100 µg/mL (≈ 224 µM) against Candida albicans; 50 µg/mL (≈ 112 µM) with Escherichia coli; 25 µg/mL (≈ 56.1 µM) against Pseudomonas aeruginosa.
As for `O=C(O)c1cn(C2CC2)c2cc(N3CCNCC3)c(F)cc2c1=O` [CIPROFLOXACIN], the MIC in the assay with Proteus vulgaris came to 12.5 µg/mL (≈ 37.7 µM); with Escherichia coli, 25 µg/mL (≈ 75.4 µM).
As for `OC(Cn1cncn1)(Cn1cncn1)c1ccc(F)cc1F` [FLUCONAZOLE], the lowest concentration to inhibit growth against Candida albicans (MIC) was 50 µg/mL (≈ 163 µM).

The values are drawn from ChEMBL document CHEMBL1141859, “Synthesis and antimicrobial activity of 5-hydroxymethyl- 8-methyl-2-(N-arylimino)-pyrano[2,3-c]pyridine-3-(N-aryl)-carboxamides” (2005).
